Measured values: the EternaBench riboswitch data

Test system: MS2 coat protein
Experiment: apparent Kd, MS2 coat protein; higher = weaker binding; RNA-MaP array; FMN 200 µM where present
Outline: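 Two titrations, one without ligand and one with constant ligand, were run with SNAP-549-labelled MS2 coat protein from 0.7 or 1.5 nM, doubling to 3 µM. The targets were designs transcribed by stalled E. coli RNA polymerase on Illumina sequencing-chip clusters, in 100 mM Tris-HCl pH 7.5, 80 mM KCl, 4 mM MgCl2, BSA, DTT, yeast tRNA and Tween-20. The apparent Kd is the median of filtered per-cluster binding-curve fits, with green signal normalised to red-channel RNA signal and control-cluster median Fmax.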

[1] = designed as: ON switch for flavin mononucleotide, no ligand
[2] = ligand present: flavin mononucleotide, designed as: ON switch for flavin mononucleotide
[3] = designed as: OFF switch for flavin mononucleotide, no ligand
[4] = ligand present: flavin mononucleotide, designed as: OFF switch for flavin mononucleotide

In the case of “ACAUGAGGAUCACCCAUGUUAAAUUAGGAUAUAUGACUGCACAUGAGGUUCACCCAUGUUCUACCGUAGAAGGGAUAAAUAAUU”, the “apparent Kd” value [1] is reported as 52.6 nM and the “apparent Kd” value [2] is reported as 59.4 nM.

“UGUAUGGACAGAGGAUAUACCGAUAGGAUCUACUAUCGAACAAUUCUCACAUGAGGAUCACCCAUGUAGAAGGCUGUCCAUACU” was tested, and the “apparent Kd” value [3] was 16 nM and the “apparent Kd” value [4] was 29.5 nM.

For “ACAUGAGGAUCACCCAUGUAGAAUGAAGAAGGUACGUUAUUGAUAUGCAGGAAGUGUCGGUGUUGUAAGGAUAUUCUAAUAAUU”, the “apparent Kd” value [1] was 15.5 nM and the “apparent Kd” value [2] was 8.16 nM.

For “UGUCGGAGCAGAGGAUAUUACAUGAGGAUCACCCAUGUAUGAACCAAUAGCUGGAAACAGCAAUGUAAGAAGGCUGCUACGACA”, the “apparent Kd” value [3] was 12.2 nM and the “apparent Kd” value [4] was 153 nM.

For “AAAUCAGCAGGAUAUGCGAUGUUAUGCUAGAUAGCGGGACCACAUGAGGAUCACCCAUGUAGAAGGGCUAGAUA”, the “apparent Kd” value [3] was 34.9 nM and the “apparent Kd” value [4] was 16.8 nM.

With “UGAUAGCACAGAGGAUAUGCGUAGUGUUAUCACUACAUGAGGAUCACCCAUGUAGAAGGCUGUGCUAUCUAAGUCGGAAACGAC” the “apparent Kd” value [3] was 6.33 nM and the “apparent Kd” value [4] was 7.44 nM.

With “GUCGGGAUUACAUGAGGAUCACCCAUGUCAGAACGGGCAGUUAGAAGGUGCCAUUAGGGAGAGGGUAAGGAUAUAAUUUUUGGC” the “apparent Kd” value [1] was 12 nM and the “apparent Kd” value [2] was 10.4 nM.

In the case of “UCGAUGCUAGGAUAUACGUAUACCUCCACCGUUGAUUCCUCACAUGAGGAUCACCCAUGUAGAAGGAGCAUCUA”, the “apparent Kd” value [3] is reported as 79.8 nM and the “apparent Kd” value [4] is reported as 137 nM.

With “GUAUCUUAUGAGAAGGCGAUCAUGAAACAUGAUCGAGGAUAUCAUGAAAACAUGAGGAUCACCCAUGUAUGGGUAUUAUGGUAC” the “apparent Kd” value [1] was 63.5 nM and the “apparent Kd” value [2] was 43.7 nM.

“GGGUACAUCGCAGGAUAUCAUGUAAAUACAUGAGGAUCACCCAUGUCGAUGGAGACAUCGGAGAUUGAGAAGGCCGAUGUACCG” was tested, and the “apparent Kd” value [1] was 622 nM and the “apparent Kd” value [2] was 322 nM.

For “AAUAAACUCACAGGAUAUAGCAGAGGUCGCGUGAACUUACAGACGACGAUGCUAGAAGGGUGACCACAUGAGGAUCACCCAUGU”, the “apparent Kd” value [1] was 591 nM and the “apparent Kd” value [2] was 151 nM.

With “CUGUACAUAGGAUAUAGUUGCUUUUACAUGAGGAUCACCCAUGUCACUCCUCUCUCUCUUCUAGAAGGAUGUUUCU” the “apparent Kd” value [3] was 72.4 nM and the “apparent Kd” value [4] was 53.8 nM.

In the case of “ACAUAGUAAGGAUAUGCUGCUCGUCACUUGCGUGAUGAGUAGCAGAAGGUACAUGAGGAUCACCCAUGUAAAAA”, the “apparent Kd” value [3] is reported as 25.3 nM and the “apparent Kd” value [4] is reported as 19.1 nM.

For “CGGUGACGUGUAGGAUAUGGCGCUGGGUUUUGGCCAGAAGGACAUGAGGAUCACCCAUGUGGUAGAGGGCUGGCGGCCGCCCGU”, the “apparent Kd” value [4] was 108 nM.

For “CUGGUGUGAGGAUAUCAAAGACCUCGGGAUAGUAGCGAGGAUGAGAAGGCACAUGAGGAUCACCCAUGUAACAA”, the “apparent Kd” value [3] was 20.9 nM and the “apparent Kd” value [4] was 33.8 nM.

In the case of “GUCAGCUCGUUAGGAUAUACAACACUGCUUCGGCAGUGUAUUAAGAUCACAUGAGGAUCACCCAUGUAGAAGGCACGAGCUGAU”, the “apparent Kd” value [3] is reported as 8.16 nM and the “apparent Kd” value [4] is reported as 29.5 nM.

In the case of “AUCAGCUCGUCAGGAUAUAUGUCACUGCGUCAGCAGUGUGGUAAGAUCACAUGAGGAUCACCCAUGUAGAAGGGACGAGCUGAU”, the “apparent Kd” value [3] is reported as 30.7 nM and the “apparent Kd” value [4] is reported as 78.8 nM.

For “GGGCCCGGAGGAUAUACAUGAGGAUCACCCAUGUAGGGCCCGGGUAUUUUUGGGCCCUGUAGAAGGUUGGGCCC”, the “apparent Kd” value [3] was 11.5 nM and the “apparent Kd” value [4] was 12.2 nM.

With “GGAAGACAAAGUCUUCCAUAACGAACAUGAGGAUCACCCAUGUAGGAUAUGCUACUCAAAGAGUAGCAGAAGGACAUGUGUCUU” the “apparent Kd” value [3] was 28.1 nM and the “apparent Kd” value [4] was 129 nM.

In the case of “GUAGCAUACAGAGGAUAUCUAAACCGGAAACGGACAUGAGGAUCACCCAUGUGGCGAAAGCCUAGGGAGAAGGCUGAAUGCUAC”, the “apparent Kd” value [1] is reported as 13.2 nM and the “apparent Kd” value [2] is reported as 11.8 nM.

With “CUGAUGUCAGGAUAUCGGUGGCUCACUUGUGUGUGCCAGACCGAGAAGGGACAUGAGGAUCACCCAUGUUUCUA” the “apparent Kd” value [3] was 21.1 nM and the “apparent Kd” value [4] was 93.4 nM.

With “CAUACAGUAGUUAGGAUAUUGCAACGUAUACGGAUCGAGAAGGGACAUGAGGAUCACCCAUGUAGAUUGUAAAG” the “apparent Kd” value [3] was 37.6 nM and the “apparent Kd” value [4] was 30.7 nM.

In the case of “ACGUUAAAAGGAUAUACAUGAGGAUCACCCAUGUUGUUCGAACCGGUAAACCCUCUAUGUAGAAGGUUUGGCGC”, the “apparent Kd” value [3] is reported as 16 nM and the “apparent Kd” value [4] is reported as 17.9 nM.

With “GGUGCCAUGUAGAAGGCAGAUCUGAUUCAGAUCUGAGGAUAUACAUGAGGAUCACCCAUGUAAAGGCUCCGCACGAGAGUGCAA” the “apparent Kd” value [3] was 14.9 nM and the “apparent Kd” value [4] was 41.7 nM.

With “UUUGAAUUGCAAGGAUAUCUUAUUUAGAUUUUAAGAGAAGGUGCUUUACAGUUACAUGAGGAUCACCCAUGUCUUUCUUUUUAU” the “apparent Kd” value [1] was 24.8 nM and the “apparent Kd” value [2] was 20 nM.

With “GGAUAGUGUCGUUAUCCGUAGCGAACAUGAGGAUCACCCAUGUAGGAUAUGUUACUAAACUAGUAACAGAAGGGCGUGAGUCUU” the “apparent Kd” value [3] was 94.2 nM and the “apparent Kd” value [4] was 108 nM.

For “CAAUAACCCUCAUGUACCUGAGGACAUGAGGAUCACCCAUGUAAGGAUAUAGCCAUUAAAUCUAACUAGAAGGUAUAAAUAACC”, the “apparent Kd” value [3] was 1090 nM and the “apparent Kd” value [4] was 552 nM.

In the case of “CUUUUGUGAGGAUAUCAGUAGUAAAUAAAUAAAAUUACUAUUGAGAAGGCACAUGAGGAUCACCCAUGUUCCUC”, the “apparent Kd” value [3] is reported as 34.7 nM and the “apparent Kd” value [4] is reported as 184 nM.

“GGAUGAUAGACAGGAUAUUGAUUGUAAUUAUGUCAAGAAGGGUCUUUGAUUUAAACGACCAGUUACAUGAGGAUCACCCAUGUU” was tested, and the “apparent Kd” value [1] was 30.7 nM and the “apparent Kd” value [2] was 21 nM.

In the case of “AUACAUGAGGAUCACCCAUGUAAUUAAUUAAUUAAUAAGAUCAAGGAUAUCAGCUCGAAUAGAGCUGAGAAGGUGAUCACAUGU”, the “apparent Kd” value [1] is reported as 240 nM and the “apparent Kd” value [2] is reported as 266 nM.

“AGAUGGCGAGGAUAUACAUGAGGAUCACCCAUGUGAAGAUAAAUAGUGAGGAAGAAAAGUAGAAGGCGCUGUCA” was tested, and the “apparent Kd” value [3] was 77.5 nM and the “apparent Kd” value [4] was 447 nM.

For “ACAUACAUUCGAGGAUAUCGGUGAUUAAUUUUACGAGAAGGCGAUAUAAGAUUUAAUAUUUUAGACAUGAGGAUCACCCAUGUA”, the “apparent Kd” value [1] was 27.6 nM and the “apparent Kd” value [2] was 22.7 nM.

In the case of “UUCUAACGAGGAUAUCGAUGGUGGAACAUGAGGAUCACCCAUGUAUGAGAUAUUGUAGUUCGAGAAGGCGUUCAGU”, the “apparent Kd” value [3] is reported as 42.1 nM and the “apparent Kd” value [4] is reported as 32.5 nM.

For “GAGAAGUCAGGAUAUCCAUGGCGGCACUUGCGUGGUGGCGUGGAGAAGGGACAUGAGGAUCACCCAUGUAAAGU”, the “apparent Kd” value [3] was 49.8 nM and the “apparent Kd” value [4] was 39.1 nM.

“UGGUACUAGGGAGGAUAUGGGAAGACACAUGAGGAUCACCCAUGUUUAAGAAUGCCGAGAGGCAACUAGAAGGCCCUAGUACCU” was tested, and the “apparent Kd” value [1] was 71.9 nM and the “apparent Kd” value [2] was 7.95 nM.

For “GUCAGCUCGUGAGGAUAUACAUCACUGCUUCGGCAGUGUAUUAAAAUAACAUGAGGAUCACCCAUGUAGAAGGCACGAGCUGAU”, the “apparent Kd” value [3] was 4.69 nM and the “apparent Kd” value [4] was 5.51 nM.
